Measured values taken from ChEMBL document CHEMBL4138242, “Synthesis and antibacterial evaluation of novel cationic chalcone derivatives possessing broad spectrum antibacterial activity” (Eur J Med Chem, 2018).
The source made the active and inactive calls. The calls are words filed in the database; no cut-off is given here.

Experiments:
[1] = system: Staphylococcus aureus; assay: Antibacterial activity against Staphylococcus aureus ATCC 29213 after 16 to 20 hrs by broth microdilution method; assay type: functional
In short: (§1)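 Broth microdilution per CLSI. Bacteria grown 4-6 h (about 10⁸ CFU/mL), then diluted to about 10⁶ CFU/mL. Medium: Mueller-Hinton broth, except Luria-Bertani broth for E. coli. Compounds in sterile water, twofold series 256-0.5 µg/mL, mixed 1:1 with inoculum, 37 °C for 16-20 h. MIC is the lowest concentration without visible growth. Duplicate wells; experiment repeated at least twice.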

[2] = system: Enterococcus faecalis; assay: Antibacterial activity against Enterococcus faecalis ATCC 29212 after 16 to 20 hrs by broth microdilution method; assay type: functional; in short: as §1
[3] = system: Escherichia coli; assay: Antibacterial activity against Escherichia coli ATCC 25922 after 16 to 20 hrs by broth microdilution method; assay type: functional; in short: as §1
[4] = system: Salmonella enterica; assay: Antibacterial activity against Salmonella enterica ATCC 13076 after 16 to 20 hrs by broth microdilution method; assay type: functional; in short: as §1
[5] = Hemolytic activity in sheep RBC after 1 hr; assay type: ADME, cell-based, Ovis aries, Erythrocyte; conditions: sheep red blood cells (erythrocytes)
In short: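 Sheep red blood cells (150 µL suspension) mixed with 50 µL of compound dilutions (5120-10 µg/mL), 1 h at 37 °C, then centrifuged. Supernatant read at 540 nm. Percent hemolysis calculated relative to RBC-only control (0%) and 0.1% Triton X-100 (100%).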

[6] = system: Staphylococcus aureus; assay: Antibacterial activity against methicillin-resistant Staphylococcus aureus clinical isolate 1105183 cono7 after 16 to 20 hrs by broth microdilution method; assay type: functional
In short: (§2)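 CLSI broth microdilution in Mueller-Hinton broth. A 4-6 h culture was diluted to about 10⁶ CFU/mL and mixed 1:1 with compound dilutions prepared at 256 to 0.5 µg/mL from aqueous stocks. Plates were incubated at 37 °C for 16-20 h and read visually for MIC. Each concentration was run in duplicate, and the experiment was repeated at least twice. Vancomycin and meropenem were comparators.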

[7] = system: Staphylococcus aureus; assay: Antibacterial activity against methicillin-resistant Staphylococcus aureus clinical isolate 20130911034sau after 16 to 20 hrs by broth microdilution method; assay type: functional; in short: as §2
[8] = system: Staphylococcus aureus; assay: Antibacterial activity against methicillin-resistant Staphylococcus aureus clinical isolate 0831010 after 16 to 20 hrs by broth microdilution method; assay type: functional; in short: as §2
[9] = system: Staphylococcus aureus; assay: Antibacterial activity against methicillin-resistant Staphylococcus aureus clinical isolate 1104060 after 16 to 20 hrs by broth microdilution method; assay type: functional; in short: as §2
[10] = system: Staphylococcus aureus; assay: Antibacterial activity against methicillin-resistant Staphylococcus aureus clinical isolate 20131012632sau after 16 to 20 hrs by broth microdilution method; assay type: functional; in short: as §2
[11] = system: Staphylococcus aureus; assay: Antibacterial activity against methicillin-resistant Staphylococcus aureus clinical isolate 1207007 after 16 to 20 hrs by broth microdilution method; assay type: functional; in short: as §2
[12] = system: Staphylococcus aureus; assay: Antibacterial activity against methicillin-resistant Staphylococcus aureus clinical isolate 1-may after 16 to 20 hrs by broth microdilution method; assay type: functional; in short: as §2
[13] = system: Staphylococcus aureus; assay: Antibacterial activity against methicillin-resistant Staphylococcus aureus clinical isolate 0906202 after 16 to 20 hrs by broth microdilution method; assay type: functional; in short: as §2
[14] = system: Staphylococcus aureus; assay: Antibacterial activity against methicillin-resistant Staphylococcus aureus clinical isolate 1208143 after 16 to 20 hrs by broth microdilution method; assay type: functional; in short: as §2
[15] = system: Klebsiella pneumoniae; assay: Antibacterial activity against drug-resistant carbapenemase producing Klebsiella pneumoniae clinical isolate KP-14-8 after 16 to 20 hrs by broth microdilution method; assay type: functional; in short: as §2
[16] = system: Klebsiella pneumoniae; assay: Antibacterial activity against drug-resistant carbapenemase producing Klebsiella pneumoniae clinical isolate KP-13-45 after 16 to 20 hrs by broth microdilution method; assay type: functional; in short: as §2
[17] = system: Klebsiella pneumoniae; assay: Antibacterial activity against drug-resistant carbapenemase producing Klebsiella pneumoniae clinical isolate KP-14-3 after 16 to 20 hrs by broth microdilution method; assay type: functional; in short: as §2
[18] = system: Klebsiella pneumoniae; assay: Antibacterial activity against drug-resistant carbapenemase producing Klebsiella pneumoniae clinical isolate KP-14-1 after 16 to 20 hrs by broth microdilution method; assay type: functional; in short: as §2
[19] = system: Klebsiella pneumoniae; assay: Antibacterial activity against drug-resistant carbapenemase producing Klebsiella pneumoniae clinical isolate KP-14-4 after 16 to 20 hrs by broth microdilution method; assay type: functional; in short: as §2
[20] = system: Klebsiella pneumoniae; assay: Antibacterial activity against drug-resistant carbapenemase producing Klebsiella pneumoniae clinical isolate KP-13-54 after 16 to 20 hrs by broth microdilution method; assay type: functional; in short: as §2
[21] = system: Klebsiella pneumoniae; assay: Antibacterial activity against drug-resistant carbapenemase producing Klebsiella pneumoniae clinical isolate KP-14-2 after 16 to 20 hrs by broth microdilution method; assay type: functional; in short: as §2
[22] = system: Klebsiella pneumoniae; assay: Antibacterial activity against drug-resistant carbapenemase producing Klebsiella pneumoniae clinical isolate EC-13-23 after 16 to 20 hrs by broth microdilution method; assay type: functional; in short: as §2
[23] = system: Klebsiella pneumoniae; assay: Antibacterial activity against drug-resistant carbapenemase producing Klebsiella pneumoniae clinical isolate KP-14-5 after 16 to 20 hrs by broth microdilution method; assay type: functional; in short: as §2
[24] = system: Klebsiella pneumoniae; assay: Antibacterial activity against drug-resistant carbapenemase producing Klebsiella pneumoniae clinical isolate KP-13-55 after 16 to 20 hrs by broth microdilution method; assay type: functional; in short: as §2
[25] = system: Klebsiella pneumoniae; assay: Antibacterial activity against drug-resistant carbapenemase producing Klebsiella pneumoniae clinical isolate KP-14-45 after 16 to 20 hrs by broth microdilution method; assay type: functional; in short: as §2
[26] = system: Klebsiella pneumoniae; assay: Antibacterial activity against drug-resistant carbapenemase producing Klebsiella pneumoniae clinical isolate KP-14-18 after 16 to 20 hrs by broth microdilution method; assay type: functional; in short: as §2
[27] = system: Escherichia coli; assay: Antibacterial activity against drug-resistant NDM1 producing Escherichia coli clinical isolate EC-13-49 after 16 to 20 hrs by broth microdilution method; assay type: functional; in short: as §2
[28] = system: Escherichia coli; assay: Antibacterial activity against drug-resistant NDM1 producing Escherichia coli clinical isolate Ecl-14-58 after 16 to 20 hrs by broth microdilution method; assay type: functional; in short: as §2
[29] = system: Escherichia coli; assay: Antibacterial activity against drug-resistant NDM1 producing Escherichia coli clinical isolate KP-13-58 after 16 to 20 hrs by broth microdilution method; assay type: functional; in short: as §2
[30] = system: Escherichia coli; assay: Antibacterial activity against drug-resistant NDM1 producing Escherichia coli clinical isolate Ecl-13-62 after 16 to 20 hrs by broth microdilution method; assay type: functional; in short: as §2
[31] = system: Escherichia coli; assay: Antibacterial activity against drug-resistant NDM1 producing Escherichia coli clinical isolate EC-14-54 after 16 to 20 hrs by broth microdilution method; assay type: functional; in short: as §2
[32] = system: Escherichia coli; assay: Antibacterial activity against drug-resistant NDM1 producing Escherichia coli clinical isolate Ecl-14-59 after 16 to 20 hrs by broth microdilution method; assay type: functional; in short: as §2
[33] = system: Escherichia coli; assay: Antibacterial activity against drug-resistant NDM1 producing Escherichia coli clinical isolate EA-14-61 after 16 to 20 hrs by broth microdilution method; assay type: functional; in short: as §2
[34] = system: Escherichia coli; assay: Antibacterial activity against drug-resistant NDM1 producing Escherichia coli clinical isolate Ecl-14-56 after 16 to 20 hrs by broth microdilution method; assay type: functional; in short: as §2
[35] = system: Escherichia coli; assay: Antibacterial activity against drug-resistant NDM1 producing Escherichia coli clinical isolate 1460 after 16 to 20 hrs by broth microdilution method; assay type: functional; in short: as §2
[36] = system: Escherichia coli; assay: Antibacterial activity against drug-resistant NDM1 producing Escherichia coli clinical isolate SM-15-84 after 16 to 20 hrs by broth microdilution method; assay type: functional; in short: as §2
[37] = system: Escherichia coli; assay: Antibacterial activity against drug-resistant NDM1 producing Escherichia coli clinical isolate CF-15-61 after 16 to 20 hrs by broth microdilution method; assay type: functional; in short: as §2
[38] = system: Escherichia coli; assay: Antibacterial activity against drug-resistant NDM1 producing Escherichia coli clinical isolate CF-13-61 after 16 to 20 hrs by broth microdilution method; assay type: functional; in short: as §2
[39] = system: Staphylococcus aureus; assay: Induction of cytoplasmic membrane depolarization in Staphylococcus aureus ATCC 29213 at 10 to 20 ug/ml measured every 2 mins for 12 mins by DiSC35 dye-based fluorescence assay; assay type: functional, organism-based
In short: (§3)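 Mid-log cells (~10⁸ CFU/mL) were suspended in PBS (S. aureus) or HEPES/glucose/KCl with EDTA (E. coli). They were preloaded with DiSC3(5) for 30 min (S. aureus) or 40 min (E. coli), and baseline fluorescence was read for 8 min. Compound was added to 20 µg/mL final, and fluorescence (ex 622/em 670 nm) was read every 2 min for 12 min. Water served as control.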

[40] = system: Escherichia coli; assay: Induction of cytoplasmic membrane depolarization in Escherichia coli ATCC 25922 at 10 to 20 ug/ml measured every 2 mins for 12 mins by DiSC35 dye-based fluorescence assay; assay type: functional, organism-based; in short: as §3
[41] = system: Staphylococcus aureus; assay: Induction of inner membrane permeabilization in Staphylococcus aureus ATCC 29213 at 10 to 20 ug/ml measured every 2 mins for 12 mins by propidium iodide staining-based fluorescence assay; assay type: functional, organism-based
In short: (§4)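 Mid-log cells (~10⁸ CFU/mL) were suspended in PBS (S. aureus) or HEPES/glucose/KCl (E. coli). They were preincubated with propidium iodide for 30 min (S. aureus) or 40 min (E. coli), and baseline fluorescence was read for 8 min. Compound was added to 20 µg/mL final, and fluorescence (ex 535/em 617 nm) was read every 2 min for 12 min.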

[42] = system: Escherichia coli; assay: Induction of inner membrane permeabilization in Escherichia coli ATCC 25922 at 10 to 20 ug/ml measured every 2 mins for 12 mins by propidium iodide staining-based fluorescence assay; assay type: functional, organism-based; in short: as §4

CCCCCCCC[N+](C)(C)CC(=O)Nc1ccc(C(=O)/C=C/c2cccc(Cl)c2)cc1.[Cl-]
MIC [1]: 2 µg/mL
MIC [2]: 1 µg/mL
MIC [3]: 4 µg/mL
MIC [4]: 4 µg/mL
HC50 at 1 h [5]: 186 µg/mL
MIC [6]: 1 µg/mL
MIC [7]: 0.5 µg/mL
MIC [8]: 0.5 µg/mL
MIC [9]: 8 µg/mL
MIC [10]: 2 µg/mL
MIC [11]: 0.5 µg/mL
MIC [12]: 1 µg/mL
MIC [13]: 4 µg/mL
MIC [14]: 1 µg/mL
MIC [15]: 4 µg/mL
MIC [16]: 4 µg/mL
MIC [17]: 4 µg/mL
MIC [18]: 8 µg/mL
MIC [19]: 4 µg/mL
MIC [20]: 4 µg/mL
MIC [21]: 8 µg/mL
MIC [22]: 4 µg/mL
MIC [23]: 4 µg/mL
MIC [24]: 8 µg/mL
MIC [25]: 8 µg/mL
MIC [26]: 8 µg/mL
MIC [27]: 4 µg/mL
MIC [28]: 4 µg/mL
MIC [29]: 1 µg/mL
MIC [30]: 4 µg/mL
MIC [31]: 4 µg/mL
MIC [32]: 4 µg/mL
MIC [33]: 4 µg/mL
MIC [34]: 4 µg/mL
MIC [35]: 4 µg/mL
MIC [36]: 16 µg/mL
MIC [37]: 8 µg/mL
MIC [38]: 16 µg/mL
Activity [39]: Active
Activity [40]: Active
Activity [41]: Active
Activity [42]: Active
